Reference: ChEMBL document CHEMBL3861998, “Development of 6-arylcoumarins as nonsteroidal progesterone antagonists. Structure-activity relationships and fluorescence properties” (Bioorg Med Chem, 2016)

How the values were obtained:
Progesterone receptor [1] = molecular target: T1, Progesterone receptor (Homo sapiens, UniProt P06401); assay: Antagonist activity at PR in human T47D cells assessed as inhibition of progesterone-induced alkaline phosphatase expression after 24 hrs by alkaline phopshatase assay; format: cell-based
T1 sequence (P06401 whole entry): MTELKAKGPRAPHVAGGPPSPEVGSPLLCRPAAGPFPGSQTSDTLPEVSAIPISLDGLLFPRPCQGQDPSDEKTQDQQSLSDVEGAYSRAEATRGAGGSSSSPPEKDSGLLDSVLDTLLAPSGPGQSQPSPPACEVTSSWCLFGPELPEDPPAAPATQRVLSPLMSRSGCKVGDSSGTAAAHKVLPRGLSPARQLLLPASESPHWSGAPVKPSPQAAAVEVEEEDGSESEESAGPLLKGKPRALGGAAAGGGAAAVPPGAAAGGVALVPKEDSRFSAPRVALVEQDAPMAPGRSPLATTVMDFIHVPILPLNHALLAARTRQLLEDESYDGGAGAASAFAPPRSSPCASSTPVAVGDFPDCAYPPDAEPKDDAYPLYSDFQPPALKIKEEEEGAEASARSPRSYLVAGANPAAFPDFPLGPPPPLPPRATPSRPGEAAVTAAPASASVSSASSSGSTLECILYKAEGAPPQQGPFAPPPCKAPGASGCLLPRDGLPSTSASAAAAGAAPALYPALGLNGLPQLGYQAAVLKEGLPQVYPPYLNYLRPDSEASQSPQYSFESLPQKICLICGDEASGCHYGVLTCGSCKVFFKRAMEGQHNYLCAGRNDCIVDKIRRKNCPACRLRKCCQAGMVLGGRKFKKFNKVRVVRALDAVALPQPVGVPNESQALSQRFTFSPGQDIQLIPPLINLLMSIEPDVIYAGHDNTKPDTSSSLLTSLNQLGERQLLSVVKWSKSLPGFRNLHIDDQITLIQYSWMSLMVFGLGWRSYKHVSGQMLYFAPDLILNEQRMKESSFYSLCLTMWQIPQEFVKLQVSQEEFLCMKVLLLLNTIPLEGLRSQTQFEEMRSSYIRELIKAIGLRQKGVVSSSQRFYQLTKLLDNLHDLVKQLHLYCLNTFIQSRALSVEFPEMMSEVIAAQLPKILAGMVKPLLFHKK
Method in brief: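 T-47D cells seeded at 10^4 cells/well and incubated overnight at 37°C, 5% CO₂. Fresh medium with compound added for 24 h. Cells fixed in 1.8% formalin in PBS and washed. Substrate was 1 mg/mL p-nitrophenyl phosphate in diethanolamine buffer, pH 9.0, 2 mM MgCl₂, for 2 h at room temperature in the dark. Stopped with 1 M NaOH; absorbance read at 405 nm.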

Progesterone receptor [2] = molecular target: T1, Progesterone receptor; assay: Displacement of [1,2,6,7-3H]progesterone from recombinant human GST-tagged PR-LBD (675 to 933 residues) expressed in baculovirus-infected insect cells measured after 24 hrs by liquid scintillation counting method
Method in brief: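 Incubated with 4 nM [³H]progesterone and compound (final DMSO 3%) for 24 h at 4°C in the dark. Nonspecific binding set with 200-fold excess unlabeled progesterone. Free ligand removed with dextran/γ-globulin-coated charcoal, 5 min at 4°C, then centrifuged; supernatant counted by liquid scintillation. Duplicates.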

Mus musculus = species on record: Mus musculus; assay: Cytotoxicity against mouse SC3 cells assessed as effect on cell growth at 10^-5 to 10^-7 M after 3 days by CCK8 assay; format: toxicity; conditions: sc-3, 72 h
Method in brief: (§1)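 SC-3 cells kept in MEMα with 2% FBS and 1 nM DHT at 37°C, 5% CO₂. Trypsinized, diluted to 20,000 cells/mL in MEMα with 2% charcoal-stripped FBS, seeded and held 24 h. Serial dilutions of compound or DMSO control added with 1 nM DHT. Incubated 3 days at 37°C. Cell number read by WST-8 (CCK-8), 2 h, absorbance at 450 nm. Triplicate or more.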

Androgen receptor [3] = molecular target: T2, Androgen receptor (Mus musculus, UniProt P19091); assay: Antagonist activity at AR in mouse SC3 cells assessed as inhibition of dihydrotestosterone-induced cell growth at 10^-5 M measured after 3 days by CCK8 assay; format: cell-based; conditions: sc-3, 72 h, 10 µM; method in brief: as §1
T2 sequence (P19091 whole entry): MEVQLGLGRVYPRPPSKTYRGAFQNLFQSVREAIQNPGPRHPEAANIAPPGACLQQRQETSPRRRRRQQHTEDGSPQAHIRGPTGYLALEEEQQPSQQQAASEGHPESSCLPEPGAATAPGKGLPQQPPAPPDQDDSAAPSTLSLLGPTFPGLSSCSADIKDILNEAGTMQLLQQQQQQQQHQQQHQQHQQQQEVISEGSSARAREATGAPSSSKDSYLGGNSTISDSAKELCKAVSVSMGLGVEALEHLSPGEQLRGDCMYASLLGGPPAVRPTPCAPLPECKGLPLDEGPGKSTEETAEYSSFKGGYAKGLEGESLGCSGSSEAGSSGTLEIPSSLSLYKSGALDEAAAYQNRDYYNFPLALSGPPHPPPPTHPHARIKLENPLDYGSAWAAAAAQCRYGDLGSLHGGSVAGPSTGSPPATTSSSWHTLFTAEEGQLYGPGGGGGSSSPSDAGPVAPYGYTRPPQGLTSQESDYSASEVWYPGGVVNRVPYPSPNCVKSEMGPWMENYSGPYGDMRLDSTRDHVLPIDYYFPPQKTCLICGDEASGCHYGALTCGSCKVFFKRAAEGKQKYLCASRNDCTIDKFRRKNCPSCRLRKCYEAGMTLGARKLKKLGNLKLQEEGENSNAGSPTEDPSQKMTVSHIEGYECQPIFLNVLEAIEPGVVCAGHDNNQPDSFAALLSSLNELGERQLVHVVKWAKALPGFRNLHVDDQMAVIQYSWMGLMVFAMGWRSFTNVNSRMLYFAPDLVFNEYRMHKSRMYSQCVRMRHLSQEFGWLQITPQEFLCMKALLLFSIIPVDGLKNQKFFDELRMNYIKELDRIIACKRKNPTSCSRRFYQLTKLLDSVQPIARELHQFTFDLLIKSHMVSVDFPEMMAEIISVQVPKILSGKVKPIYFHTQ

Glucocorticoid receptor = molecular target: T3, Glucocorticoid receptor (Homo sapiens, UniProt P04150); assay: Displacement of [3H]dexamethasone from human GR measured after 18 hrs by scintillation counting method
T3 sequence (P04150 whole entry): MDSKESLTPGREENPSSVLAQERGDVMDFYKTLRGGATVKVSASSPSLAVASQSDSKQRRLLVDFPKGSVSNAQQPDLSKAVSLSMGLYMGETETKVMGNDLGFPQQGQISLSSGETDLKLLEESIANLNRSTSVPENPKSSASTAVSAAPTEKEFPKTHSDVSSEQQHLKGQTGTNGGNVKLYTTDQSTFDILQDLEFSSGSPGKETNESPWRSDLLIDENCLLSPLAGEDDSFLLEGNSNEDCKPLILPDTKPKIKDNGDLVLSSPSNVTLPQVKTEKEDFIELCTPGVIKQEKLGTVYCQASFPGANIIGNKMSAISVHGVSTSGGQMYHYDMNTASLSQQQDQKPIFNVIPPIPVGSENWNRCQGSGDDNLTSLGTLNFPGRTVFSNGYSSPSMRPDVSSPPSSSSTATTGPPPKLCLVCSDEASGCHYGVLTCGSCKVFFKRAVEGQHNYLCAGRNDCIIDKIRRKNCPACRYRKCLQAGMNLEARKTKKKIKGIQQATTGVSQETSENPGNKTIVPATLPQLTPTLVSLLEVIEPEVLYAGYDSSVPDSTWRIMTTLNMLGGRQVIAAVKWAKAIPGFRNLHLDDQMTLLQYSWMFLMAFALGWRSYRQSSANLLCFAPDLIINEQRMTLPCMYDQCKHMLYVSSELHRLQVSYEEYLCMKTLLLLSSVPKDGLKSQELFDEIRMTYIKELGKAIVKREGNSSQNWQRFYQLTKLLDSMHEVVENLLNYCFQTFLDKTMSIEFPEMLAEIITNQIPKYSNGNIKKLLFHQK
Method in brief: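 hGR at 1.25 nM final in 50 mM KH₂PO₄ pH 7.4 with 10 mM sodium molybdate and 1 mM DTT. Incubated with 10^-9 M [³H]dexamethasone and compounds at 10^-7 to 10^-5 M, 0.4% DMSO, for 18 h. Nonspecific binding set with 10^-5 M triamcinolone acetonide. Bound ligand collected by vacuum filtration on glass-fiber filters and counted. Duplicates.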

Androgen receptor [4] = molecular target: T2, Androgen receptor; assay: Antagonist activity at AR in mouse SC3 cells assessed as inhibition of dihydrotestosterone-induced cell growth 10^-5 to 10^-7 M measured after 3 days by CCK8 assay; format: cell-based; conditions: sc-3, 72 h
Method in brief: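 SC-3 cells maintained in MEMα with 2% FBS and 1 nM DHT, 37°C, 5% CO2. Seeded at 20,000 cells/mL in MEMα with 2% charcoal-stripped FBS and held 24 h. Serial dilutions of compound (DMSO control) added with 1 nM DHT, then 3 days at 37°C. WST-8 (CCK-8) added for 2 h, absorbance read at 450 nm. Triplicate or more.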

Molecule `N#Cc1ccc(-c2ccc3oc(=O)ccc3c2)[nH]1` has an IC50 (Progesterone receptor [1]) of 140 nM.
`N#Cc1ccc(-c2ccc3oc(=O)ccc3c2)n1Cc1ccc2ccccc2c1` was tested, and the IC50 (Progesterone receptor [1]) was 290 nM.
With `CCN(CC)c1cc2oc(=O)ccc2cc1-c1ccc(C#N)n1CC#N` the IC50 (Progesterone receptor [1]) was 850 nM.
Molecule `CCN(CC)c1cc2oc(=O)ccc2cc1-c1ccc(C#N)[nH]1` has an IC50 (Progesterone receptor [1]) of 120 nM.
`COc1cc2oc(=O)cc(C)c2cc1-c1ccc(C#N)n1CC1CCCCC1` showed an IC50 (Progesterone receptor [1]) of 550 nM.
`COc1cc2oc(=O)cc(C)c2cc1-c1ccc(C#N)n1Cc1ccc(C#N)cc1` was tested, and the IC50 (Progesterone receptor [1]) was 480 nM.
`CCN(CC)c1cc2oc(=O)ccc2cc1-c1ccc(C#N)n1CC` was tested, and the IC50 (Progesterone receptor [1]) was 250 nM.
Molecule `CCCCCCn1c(C#N)ccc1-c1ccc2oc(=O)ccc2c1` has an IC50 (Progesterone receptor [2]) of 160 nM and an IC50 (Progesterone receptor [1]) of 34 nM.
`CCn1c(C#N)ccc1-c1cc2c(C)cc(=O)oc2cc1OC` showed an IC50 (Progesterone receptor [1]) of 38 nM.
`O=c1ccc2cc(-c3sccc3Cl)ccc2o1` was tested, and the IC50 (Progesterone receptor [1]) was 230 nM.
For `N#CCn1c(C#N)ccc1-c1ccc2oc(=O)ccc2c1`, the IC50 (Progesterone receptor [1]) was 15800 nM.
`COc1cc2oc(=O)cc(C)c2cc1-c1ccc(C#N)[nH]1` gave an IC50 (Progesterone receptor [1]) of 260 nM.
Molecule `COc1cc2oc(=O)cc(C)c2cc1-c1ccc(C#N)n1Cc1ccc(F)cc1` has an IC50 (Progesterone receptor [1]) of 570 nM.
Work on `N#Cc1ccc(Cn2c(C#N)ccc2-c2ccc3oc(=O)ccc3c2)cc1` yielded an IC50 (Progesterone receptor [1]) of 290 nM.
In the case of `CC(=O)c1ccc(-c2ccc3oc(=O)ccc3c2)s1`, the IC50 (Progesterone receptor [1]) is reported as 240 nM.
`COc1cc2oc(=O)cc(C)c2cc1-c1ccc(C#N)n1Cc1ccccc1` was tested, and the IC50 (Progesterone receptor [1]) was 230 nM.
Work on `N#Cc1ccc(-c2ccc3oc(=O)ccc3c2)n1Cc1ccc(F)cc1` yielded an IC50 (Progesterone receptor [1]) of 210 nM.
For `CCN(CC)c1cc2oc(=O)ccc2cc1-c1ccc(C#N)n1C`, the Activity (Mus musculus) was “Non-Toxic”, the “inhibition (INH)” value (Androgen receptor [3]) was “Active” and the IC50 (Progesterone receptor [2]) was 1360 nM. For the same molecule, the IC50 (Progesterone receptor [1]) was 240 nM and the IC50 (Glucocorticoid receptor) was 10000 nM.
With `N#Cc1ccc(-c2ccc3oc(=O)ccc3c2)n1CC1CCCCC1` the IC50 (Progesterone receptor [1]) was 31 nM.
Work on `CCCCCCn1c(C#N)ccc1-c1cc2c(C)cc(=O)oc2cc1OC` yielded an IC50 (Progesterone receptor [1]) of 180 nM.
In the case of `CCn1c(C#N)ccc1-c1ccc2oc(=O)ccc2c1`, the IC50 (Progesterone receptor [1]) is reported as 220 nM.
With `COc1cc2oc(=O)cc(C)c2cc1-c1ccc(C#N)n1C` the Activity (Mus musculus) was “Non-Toxic”, the IC50 (Progesterone receptor [2]) was 990 nM and the IC50 (Progesterone receptor [1]) was 24 nM. For the same molecule, the “inhibition (INH)” value (Androgen receptor [4]) was “Active”.
For `N#Cc1ccc(-c2ccc3oc(=O)ccc3c2)s1`, the IC50 (Progesterone receptor [1]) was 140 nM.
Work on `N#Cc1ccc(-c2ccc3oc(=O)ccc3c2)n1Cc1c(F)c(F)c(F)c(F)c1F` yielded an IC50 (Progesterone receptor [1]) of 190 nM.
`Cc1ccsc1-c1ccc2oc(=O)ccc2c1` showed an IC50 (Progesterone receptor [1]) of 150 nM.
`N#Cc1ccc(-c2ccc3oc(=O)ccc3c2)n1Cc1ccccc1` showed an IC50 (Progesterone receptor [2]) of 790 nM and an IC50 (Progesterone receptor [1]) of 56 nM.
With `CCN(CC)c1cc2oc(=O)ccc2cc1-c1ccc(C#N)n1Cc1ccccc1` the IC50 (Progesterone receptor [1]) was 580 nM.
With `Cc1ccc(-c2ccc3oc(=O)ccc3c2)s1` the IC50 (Progesterone receptor [1]) was 440 nM.
`N#Cc1ccc(-c2ccc3oc(=O)ccc3c2)n1Cc1ccc([N+](=O)[O-])cc1` showed an IC50 (Progesterone receptor [1]) of 450 nM.
Work on `Cc1cc(=O)oc2cc(O)c(-c3ccc(C#N)n3C)cc12` yielded an IC50 (Progesterone receptor [2]) of 15700 nM and an IC50 (Progesterone receptor [1]) of 300 nM.
For `N#Cc1ccc(-c2ccc3oc(=O)ccc3c2)n1Cc1cc(F)cc(F)c1`, the IC50 (Progesterone receptor [1]) was 160 nM.
In the case of `CC(C)(O)C(=O)Nc1ccc([N+](=O)[O-])c(C(F)(F)F)c1` [HYDROXYFLUTAMIDE], the “inhibition (INH)” value (Androgen receptor [4]) is reported as “Active”.
